# A selection: hits, their analogues and other compounds. The true share with any hit is near 2.9%.
# CRFR2-BP antag – antagonists of CRF-BP/CRF-R2 complex, primary screen, cell-based, HEK293, calcium dye fluorescence, uHTS | CRF-induced calcium fluorescence | inhibition, % at 11.8 µM | 350,000 tested, 0.59% active | AID 588475, 2011;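 active means inhibition of the ligand-induced calcium signal above about 50% at the single tested concentration, limit read from the data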
# NRP1-CendR mod – modulators of CendR peptide binding to NRP-1, primary screen, biochemical, fluorescence polarization, uHTS. AID 602438, 2012. Neuropilin-1 (Homo sapiens), O14786. FAM-RPARPAR peptide binding to NRP-1. 360,000 tested, 0.85% active. inhibition, % at 25 µM;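 active means inhibition or corrected inhibition above about 18%, plus a signal ratio from 0.5 to 1.5, limit read from the data, passing the limit was not always enough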
# Tn7 DDE FP – inhibitors of Tn7 peptide binding to fibrin DD(E), primary screen, biochemical, fluorescence polarization, human fibrin, Tn7 probe; AID 720508, 2013; Fibrinogen beta chain (Homo sapiens), P02675; FP displacement of FITC-Tn7 peptide from fibrin DD(E); 0% = median of compound wells per plate; 370,000 tested, 0.13% active; inhibition, % at 8.3 µM;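 active means inhibition above the mean of compounds falling within the control limits plus 3 SD of them, cut at about 14% in these data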;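 further: 0% = plate median of compound wells and 100% = 10 µM Aha-Tn7 peptide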
#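 assay system = human clot-derived fibrin DD(E) complex | quantity = Fibrin-DD(E) at 2 µM final | timing = 10 min preincubation, 3 h with tracer, room temperature | signal = fluorescence polarization | measure = percent inhibition | benchmarks = high control wells with 10 µM unlabelled Aha-Tn7 peptide (full inhibition) | replicates = singlicate testing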
# CRFR2-BP ag – agonists of CRF-BP/CRF-R2 complex, primary screen, cell-based, HEK293, calcium dye fluorescence, uHTS. CRF-binding protein / CRF receptor 2 complex (human). calcium dye fluorescence (FLIPR); percent of saturating CRF peptide response. activation, % at 13.2 µM. 350,000 tested, 0.46% active;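 active means activation of at least 50%, plus an integration ratio under a set limit after plate pattern correction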;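 further: plate controls were neutral control wells without compound for no effect and CRF at EC100 for full effect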
# DDE Tn6 FP inh – inhibitors of Tn6 peptide binding to fibrin DD(E), primary screen, biochemical, fluorescence polarization, human fibrin, Tn6 probe. Fibrin DD(E) TRITC-Tn6 fluorescence polarization displacement. Fibrinogen beta chain (Homo sapiens), P02675. 370,000 tested, 0.21% active. inhibition, % at 8.3 µM. AID 720509, 2013;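 active means inhibition above a per-campaign cutoff: mean of compounds within control limits plus 3 SD, cut at about 15% in these data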;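 further: 0% = median of all compound wells on the plate and 100% = blocking peptide control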
# proKLK7 act – proKLK7 zymogen activators, primary screen, biochemical, fluorescence intensity. activation, % at 7 µM. purified proKLK7, EDANS-DABCYL substrate fluorescence; 100% is mature enzyme control, 0% vehicle. 370,000 tested, 0.9% active;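 active means activation above the mean of all tested compounds plus 3 SD, computed per campaign excluding outliers beyond control limits, cut at about 13% in these data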
# Target sequence (P49862 whole entry, looked up): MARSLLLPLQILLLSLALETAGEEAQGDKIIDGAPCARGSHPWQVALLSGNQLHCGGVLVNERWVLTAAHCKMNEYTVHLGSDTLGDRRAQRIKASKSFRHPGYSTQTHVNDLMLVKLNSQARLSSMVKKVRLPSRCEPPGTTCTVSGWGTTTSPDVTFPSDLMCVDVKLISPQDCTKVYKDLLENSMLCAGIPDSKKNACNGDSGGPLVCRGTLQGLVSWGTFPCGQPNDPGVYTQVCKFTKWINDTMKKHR
# Tn7 DDE conf – inhibitors of Tn7 peptide binding to fibrin DD(E), confirmation, biochemical, fluorescence polarization, human fibrin, Tn7 probe. FP displacement of TRITC-Tn7 peptide from DD(E); 0% set at plate's compound-well median. shares compounds with Tn7 DDE FP. AID 720628, 2013. 460 tested, 5% active. inhibition, % at 8.3 µM;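 active means inhibition above the campaign cutoff, the mean of compounds within control limits plus 3 SD, cut at about 14% in these data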;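 further: 100% = median FP of high control wells holding Aha-Tn7 inhibitor peptide; displacers lower polarization since freed probe rises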
# DDE Tn7 FP ctr – counter-screen hit for Tn7 peptide-fibrin DD(E) binding disruption; shares compounds with Tn7 DDE FP; inhibition, % at 8.3 µM; TRITC-Tn7 probe displacement, fluorescence polarization; AID 720633; 460 tested, 3% active;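 active means inhibition above the cutoff, the mean of compounds lying between the control bounds plus 3 SD of those compounds, cut at about 17% in these data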;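 further: 0% = median of compound sample wells and 100% = excess unlabeled Aha-Tn7 peptide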
# * hit, by the source's call; . = no result shown.
SMILES,CRFR2-BP antag,NRP1-CendR mod,Tn7 DDE FP,CRFR2-BP ag,DDE Tn6 FP inh,proKLK7 act,Tn7 DDE conf,DDE Tn7 FP ctr
Cc1ccc(C(NC(=O)N2CCCCC2)=C(Cl)Cl)cc1F,-1.4,0.6,15.3*,0.1,2.5,-0.1,4.8,1.6
O=C(CN(Cc1cccs1)C(=O)CNS(=O)(=O)c1ccc(Cl)cc1)NCc1ccco1,-14.4,-3.4,14.7*,-0.1,3.2,0.4,2.8,-1.6
CC(C)CCOc1ccc(C(=O)NCC(c2cccs2)N2CCOCC2)cc1 (stereo not drawn),14.2,-2.5,15.0*,-0.3,-4.3,0.8,1.7,-0.6
CCOc1ccc(/C=N/n2c(SC)nnc(C(C)(C)C)c2=O)cc1,-20.5,-10.2,14.7*,-1.4,0.1,0.0,0.2,0.7
Nc1ccc2nc(C3CCCCC3)[nH]c2c1,24.6,5.5,-1.2,-0.5,-2.5,0.0,.,.
COc1ccc(-c2ncn(CCc3ccccc3OC)c2CC(C)C)cc1,.,.,6.3,.,-2.3,0.0,.,.
O=C(Nc1cccnc1)c1ccc([N+](=O)[O-])cc1Cl,19.1,-6.2,16.2*,-4.5,9.5,0.0,-0.1,-6.5
COC(=O)c1cc2c(c3c4cc(OC)ccc4n(S(=O)(=O)c4ccc(F)cc4)c13)C(=O)N(C)C2,.,.,0.3,.,-16.3,0.2,.,.
O=c1[nH]c(NCCO)nc2c1C1(CCCC1)Cc1ccccc1-2,-31.1,-14.2,0.8,0.9,8.6,-1.1,.,.
CCCOP(=O)(c1ccc(N(C)C)cc1)C(Nc1ccccc1)c1ccc(C)cc1 (stereo not drawn),-1.9,5.7,-2.1,0.6,4.3,1.0,.,.
N#CC1=C2C=Cc3ccccc3N2CCCC1=O,-1.4,-11.7,15.7*,-1.0,4.6,-0.3,2.3,0.2
COC1=CC(=O)OC(c2ccccc2C(F)(F)F)C1 (stereo not drawn),.,10.1,7.3,.,5.4,1.0,.,.
Cc1ccnc(SCc2cc(=O)c(OC(=O)c3ccc(C)c([N+](=O)[O-])c3)co2)n1,.,.,5.7,.,-6.1,.,.,.
C#CCn1cc(/C=N/NC(=O)c2cc3ccccc3o2)c2ccccc21,-28.9,10.6,18.3*,-1.3,-2.5,-15.8,14.4*,2.0
N#CC(c1ccc(F)cc1)c1ccc(C(=O)c2ccc(F)cc2)cc1 (stereo not drawn),-8.2,3.4,2.3,1.8,0.0,0.1,.,.
CC1CCC(NC(=O)c2cc3c(=O)n(C)c4ccccc4c3n2C)CC1 (stereo not drawn),-5.6,-9.5,14.3*,-5.0,11.0,0.4,1.2,-2.2
O=C(NCC1CCN(C(=O)C(=O)c2cccs2)CC1)c1cccnc1,.,.,1.1,.,1.9,0.6,.,.
COc1ccc2[nH]c3c(c2c1)CCN[C@]31C(=O)N(Cc2ccccc2)c2ccccc21,.,.,-2.9,.,4.8,0.1,.,.
Cn1c(COc2ccccc2)nnc1SCc1nc2ccccc2[nH]1,-26.7,-6.3,-4.0,-1.2,1.5,-0.7,.,.
COc1ccccc1NC(=O)c1cc(S(=O)(=O)N2CCCC2)cn1C,-19.0,-3.6,15.1*,-1.4,4.2,0.1,-4.6,-6.0
O=C(NCc1ccc(F)cc1)c1cccc2c1C(=O)c1ccc(N3CCC(N4CCCCC4)CC3)cc1S2(=O)=O,-35.9,-124.8,-13.0,17.4,0.4,1.2,.,.
Clc1ccc(-n2c(SCc3cccc4ccccc34)nnc2-c2ccco2)cc1,.,.,14.5*,.,-9.8,0.6,13.3,6.1
O=C(NNC(=O)c1ccccc1-n1cccc1)c1cccnc1,-20.2,-8.9,3.3,-0.3,3.2,0.5,.,.
CC1=C/C(=C(/c2ccc(O)c(C)c2)c2ccccc2S(=O)(=O)O)C=CC1=O,-1.8,9.0,5.1,0.4,-2.9,-0.7,.,.
CCC(C)N(C(=O)CSc1nnc(-c2cccnc2)n1C1CCCCC1)C(C)CC (stereo not drawn),.,.,10.8,.,-3.9,0.4,.,.
SMILES,CRFR2-BP antag,NRP1-CendR mod,Tn7 DDE FP,CRFR2-BP ag,DDE Tn6 FP inh,proKLK7 act,Tn7 DDE conf,DDE Tn7 FP ctr
Cc1[nH]n(-c2cccc3ccccc23)c(=O)c1C=Nc1ccc2[nH]c(=O)[nH]c2c1,-3.0,-8.4,0.2,0.1,-8.4,0.2,.,.
O=C(NNC(=O)c1cc(-c2ccccc2)nc2ccccc12)c1csc(N2CCOCC2)n1,6.7,3.3,14.6*,-0.4,-1.8,0.0,-1.2,-18.2
CN1CCC(NC(=O)CCc2ccccc2)CC1,11.9,-1.6,13.9*,5.8,-1.4,-0.1,4.8,1.7
COc1ccccc1-c1sc2ccccc2c1C#Cc1ccc(N(C)C)cc1,-3.6,17.5,13.9*,0.4,-4.1,-62.5,4.1,3.9
CCOC(=O)c1sc2nc3n(c(=O)c2c1C)CCCCC3,6.0,-8.1,0.2,-0.2,-0.6,-0.2,.,.
COc1ccccc1CCn1cnc(-c2ccc(Br)cc2)c1CC(C)C,.,.,5.2,.,1.6,0.1,.,.
O=C1[C@@H](CCc2ccccc2)[C@@H]2c3ccccc3C=NN2[C@@H]2c3ccccc3C=NN12,.,.,-2.6,.,-4.4,0.0,.,.
O=C(NCC1COCCO1)C1CCN(S(=O)(=O)c2ccc(Br)s2)CC1 (stereo not drawn),.,.,-3.1,.,-7.0,-0.2,.,.
CCOC(=O)C1=CN(Cc2ccco2)S(=O)(=O)N(C)C1c1ccc2ccccc2c1 (stereo not drawn),-1.9,-7.0,15.4*,4.5,-1.2,0.7,2.5,-3.4
Cc1ccc(CC(=O)Nc2ccc(F)c([N+](=O)[O-])c2)cc1,-1.3,-7.9,14.7*,-0.9,4.1,-0.1,0.5,3.7
COc1ccccc1C(=O)NCC(=O)OCC(=O)Nc1ccc2[nH]c(=O)[nH]c2c1,3.8,-4.3,15.4*,-0.5,3.5,-0.6,5.2,-5.1
